What was measured:
Assay type in all cases: cell-based
[1] = molecular target: Serine/threonine-protein kinase mTOR (Homo sapiens) (UniProt P42345); assay: Inhibition of FRAP ATP labeling site in human A-375 cells at 5 uM by KiNativ Profiling analysis relative to control
[2] = molecular target: Serine/threonine-protein kinase 24 (Homo sapiens) (UniProt Q9Y6E0); assay: Inhibition of MST3 ACT labeling site in human A-375 cells at 5 uM by KiNativ Profiling analysis relative to control
[3] = molecular target: T1, Acylglycerol kinase, mitochondrial (Homo sapiens) (UniProt Q53H12); assay: Inhibition of AGK ATP labeling site in human A-375 cells at 0.5 uM by KiNativ Profiling analysis relative to control
T1 sequence (whole entry): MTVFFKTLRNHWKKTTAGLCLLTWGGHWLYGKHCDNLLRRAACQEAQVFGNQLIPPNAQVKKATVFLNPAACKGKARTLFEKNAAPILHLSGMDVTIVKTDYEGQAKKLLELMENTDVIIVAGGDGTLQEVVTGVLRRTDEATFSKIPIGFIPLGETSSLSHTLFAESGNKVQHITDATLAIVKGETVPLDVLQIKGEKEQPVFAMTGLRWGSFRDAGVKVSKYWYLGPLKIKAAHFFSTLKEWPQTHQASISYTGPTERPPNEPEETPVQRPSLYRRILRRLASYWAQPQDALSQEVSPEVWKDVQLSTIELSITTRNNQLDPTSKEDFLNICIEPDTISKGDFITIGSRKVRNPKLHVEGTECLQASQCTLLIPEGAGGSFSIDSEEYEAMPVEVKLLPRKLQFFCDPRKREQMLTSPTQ
Method in brief: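 Live A375 melanoma cells were treated with compound at 5 or 0.5 μM, then lysed. The lysates were labeled with a lysine-reactive ATP or ADP-biotin probe. Kinase protection from probe labeling was measured by KiNativ.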

[4] = molecular target: T2, Kinase suppressor of Ras 2 (Homo sapiens) (UniProt Q6VAB6); assay: Inhibition of KSR2 ACT labeling site in human A-375 cells at 0.5 uM by KiNativ Profiling analysis relative to control
T2 sequence (whole entry): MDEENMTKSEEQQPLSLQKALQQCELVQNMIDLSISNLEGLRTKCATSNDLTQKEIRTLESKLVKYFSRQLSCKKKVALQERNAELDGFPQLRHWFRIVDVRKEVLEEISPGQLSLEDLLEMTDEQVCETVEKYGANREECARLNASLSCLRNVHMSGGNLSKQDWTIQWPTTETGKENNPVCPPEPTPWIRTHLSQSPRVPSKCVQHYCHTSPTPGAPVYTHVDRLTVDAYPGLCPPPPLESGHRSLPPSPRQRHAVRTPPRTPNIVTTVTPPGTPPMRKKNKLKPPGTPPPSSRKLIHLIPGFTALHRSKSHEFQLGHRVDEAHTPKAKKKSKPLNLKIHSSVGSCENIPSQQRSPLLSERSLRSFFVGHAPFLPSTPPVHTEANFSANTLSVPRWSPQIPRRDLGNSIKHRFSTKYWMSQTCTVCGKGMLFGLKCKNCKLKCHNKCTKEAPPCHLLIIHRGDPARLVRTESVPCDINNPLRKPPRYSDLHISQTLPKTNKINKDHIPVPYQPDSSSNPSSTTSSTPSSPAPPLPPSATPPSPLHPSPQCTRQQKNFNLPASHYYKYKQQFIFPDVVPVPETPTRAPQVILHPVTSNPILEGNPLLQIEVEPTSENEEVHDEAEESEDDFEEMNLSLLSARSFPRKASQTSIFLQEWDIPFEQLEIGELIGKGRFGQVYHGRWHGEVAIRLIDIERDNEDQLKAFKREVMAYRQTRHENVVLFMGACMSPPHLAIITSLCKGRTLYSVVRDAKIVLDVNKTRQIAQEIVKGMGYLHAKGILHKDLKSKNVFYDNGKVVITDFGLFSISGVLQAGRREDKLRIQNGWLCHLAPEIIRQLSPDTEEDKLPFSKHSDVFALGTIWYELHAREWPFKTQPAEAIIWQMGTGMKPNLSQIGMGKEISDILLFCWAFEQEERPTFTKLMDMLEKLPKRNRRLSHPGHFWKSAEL

[5] = molecular target: Serine/threonine-protein kinase WNK2 (Homo sapiens) (UniProt Q9Y3S1); assay: Inhibition of Wnk2 Lys2 labeling site in human A-375 cells at 0.5 uM by KiNativ Profiling analysis relative to control
[6] = molecular target: Mitogen-activated protein kinase kinase kinase kinase 4 (Homo sapiens, UniProt O95819); assay: Inhibition of ZC1/HGK Lys2 labeling site in human A-375 cells at 0.5 uM by KiNativ Profiling analysis relative to control
[7] = molecular target: T3, Ephrin type-B receptor 2 (Homo sapiens) (UniProt P29323); assay: Inhibition of EphB2 ACT labeling site in human A-375 cells at 0.05 uM by KiNativ Profiling analysis relative to control
T3 sequence (whole entry): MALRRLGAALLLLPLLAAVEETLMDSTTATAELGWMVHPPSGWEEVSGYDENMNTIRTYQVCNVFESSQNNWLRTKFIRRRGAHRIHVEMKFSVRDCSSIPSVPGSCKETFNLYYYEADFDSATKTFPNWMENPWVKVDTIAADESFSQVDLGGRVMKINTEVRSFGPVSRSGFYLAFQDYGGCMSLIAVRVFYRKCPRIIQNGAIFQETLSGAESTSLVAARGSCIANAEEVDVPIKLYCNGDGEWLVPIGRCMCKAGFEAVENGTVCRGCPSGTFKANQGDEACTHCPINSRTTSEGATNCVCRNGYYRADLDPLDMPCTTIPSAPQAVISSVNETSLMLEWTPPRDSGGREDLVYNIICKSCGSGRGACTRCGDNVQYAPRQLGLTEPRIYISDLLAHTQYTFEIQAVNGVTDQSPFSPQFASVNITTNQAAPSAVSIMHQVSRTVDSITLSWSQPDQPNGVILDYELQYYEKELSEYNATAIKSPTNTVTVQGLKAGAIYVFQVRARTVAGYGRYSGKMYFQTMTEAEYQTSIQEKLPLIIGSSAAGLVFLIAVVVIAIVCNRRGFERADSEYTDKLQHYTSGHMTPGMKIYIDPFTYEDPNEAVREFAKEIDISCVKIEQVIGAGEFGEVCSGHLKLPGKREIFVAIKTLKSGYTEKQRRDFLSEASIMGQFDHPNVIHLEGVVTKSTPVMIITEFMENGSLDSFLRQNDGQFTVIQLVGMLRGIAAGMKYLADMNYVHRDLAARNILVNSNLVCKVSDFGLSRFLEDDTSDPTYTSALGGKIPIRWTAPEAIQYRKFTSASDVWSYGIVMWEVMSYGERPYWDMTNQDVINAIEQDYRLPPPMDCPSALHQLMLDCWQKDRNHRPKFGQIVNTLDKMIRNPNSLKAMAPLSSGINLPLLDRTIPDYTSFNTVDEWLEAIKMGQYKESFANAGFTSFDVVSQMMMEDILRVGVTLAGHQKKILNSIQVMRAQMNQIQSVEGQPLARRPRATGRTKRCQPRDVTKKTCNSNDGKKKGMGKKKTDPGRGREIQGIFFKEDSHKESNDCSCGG

Chain of Serine/threonine-protein kinase WNK2 (Homo sapiens) (Q9Y3S1 whole entry): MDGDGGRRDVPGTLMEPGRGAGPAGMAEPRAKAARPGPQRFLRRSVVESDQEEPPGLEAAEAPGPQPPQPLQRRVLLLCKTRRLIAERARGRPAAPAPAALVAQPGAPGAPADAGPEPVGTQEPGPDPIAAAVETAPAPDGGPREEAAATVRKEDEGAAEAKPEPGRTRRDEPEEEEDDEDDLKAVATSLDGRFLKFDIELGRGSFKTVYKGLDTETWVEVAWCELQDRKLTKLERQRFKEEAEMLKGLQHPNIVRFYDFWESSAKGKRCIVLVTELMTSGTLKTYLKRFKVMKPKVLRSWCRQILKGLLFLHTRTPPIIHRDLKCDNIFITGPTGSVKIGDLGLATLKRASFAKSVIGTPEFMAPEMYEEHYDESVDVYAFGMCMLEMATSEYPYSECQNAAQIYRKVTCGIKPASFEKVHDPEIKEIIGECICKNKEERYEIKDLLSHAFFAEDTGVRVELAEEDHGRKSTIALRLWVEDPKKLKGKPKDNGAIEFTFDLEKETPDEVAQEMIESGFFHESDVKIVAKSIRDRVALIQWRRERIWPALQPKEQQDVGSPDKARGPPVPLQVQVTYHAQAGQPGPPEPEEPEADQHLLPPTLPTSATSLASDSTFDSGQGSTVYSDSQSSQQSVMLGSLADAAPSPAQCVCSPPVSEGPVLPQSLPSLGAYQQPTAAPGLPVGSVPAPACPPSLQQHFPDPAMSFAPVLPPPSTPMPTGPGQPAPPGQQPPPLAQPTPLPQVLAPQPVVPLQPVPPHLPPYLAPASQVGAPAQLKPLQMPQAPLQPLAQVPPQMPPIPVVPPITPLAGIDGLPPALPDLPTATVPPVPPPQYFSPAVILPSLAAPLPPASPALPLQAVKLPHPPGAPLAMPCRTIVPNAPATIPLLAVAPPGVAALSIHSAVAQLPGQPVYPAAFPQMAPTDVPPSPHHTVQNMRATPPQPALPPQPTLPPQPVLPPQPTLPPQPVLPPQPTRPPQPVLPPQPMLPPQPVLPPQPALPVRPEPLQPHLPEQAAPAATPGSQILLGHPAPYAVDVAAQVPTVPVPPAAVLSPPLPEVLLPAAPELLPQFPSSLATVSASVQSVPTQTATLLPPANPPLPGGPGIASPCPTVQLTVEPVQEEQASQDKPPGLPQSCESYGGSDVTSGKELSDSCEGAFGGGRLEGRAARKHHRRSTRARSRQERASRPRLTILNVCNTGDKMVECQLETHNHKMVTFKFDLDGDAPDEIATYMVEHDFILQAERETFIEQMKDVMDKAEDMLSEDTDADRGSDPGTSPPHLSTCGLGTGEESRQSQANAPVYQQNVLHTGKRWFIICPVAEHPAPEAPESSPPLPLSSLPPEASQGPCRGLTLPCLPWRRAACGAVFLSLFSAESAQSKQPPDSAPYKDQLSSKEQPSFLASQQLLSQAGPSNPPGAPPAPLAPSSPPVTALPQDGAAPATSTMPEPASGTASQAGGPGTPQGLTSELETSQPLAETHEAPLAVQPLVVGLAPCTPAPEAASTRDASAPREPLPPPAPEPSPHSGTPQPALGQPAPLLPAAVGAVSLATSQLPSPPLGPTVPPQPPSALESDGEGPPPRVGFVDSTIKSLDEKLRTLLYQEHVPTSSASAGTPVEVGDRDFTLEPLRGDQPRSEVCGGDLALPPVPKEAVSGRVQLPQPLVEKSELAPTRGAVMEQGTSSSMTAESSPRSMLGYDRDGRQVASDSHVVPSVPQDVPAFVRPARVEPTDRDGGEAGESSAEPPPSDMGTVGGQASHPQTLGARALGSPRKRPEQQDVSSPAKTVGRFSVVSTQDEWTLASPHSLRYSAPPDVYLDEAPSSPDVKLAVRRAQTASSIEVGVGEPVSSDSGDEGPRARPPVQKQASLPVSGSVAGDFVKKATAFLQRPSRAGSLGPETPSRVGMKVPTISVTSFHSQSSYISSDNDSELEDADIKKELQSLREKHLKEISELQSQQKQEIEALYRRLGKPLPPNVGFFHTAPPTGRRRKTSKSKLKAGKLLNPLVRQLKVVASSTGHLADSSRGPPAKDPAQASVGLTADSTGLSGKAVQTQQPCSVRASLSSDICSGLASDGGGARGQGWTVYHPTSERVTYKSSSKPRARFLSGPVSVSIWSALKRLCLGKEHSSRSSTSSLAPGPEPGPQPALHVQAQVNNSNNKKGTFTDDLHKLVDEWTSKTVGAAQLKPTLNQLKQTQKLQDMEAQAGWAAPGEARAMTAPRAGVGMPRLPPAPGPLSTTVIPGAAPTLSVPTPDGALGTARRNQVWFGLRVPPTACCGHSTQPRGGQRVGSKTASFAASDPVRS
Chain of Mitogen-activated protein kinase kinase kinase kinase 4 (O95819 2-1239 limits assumed): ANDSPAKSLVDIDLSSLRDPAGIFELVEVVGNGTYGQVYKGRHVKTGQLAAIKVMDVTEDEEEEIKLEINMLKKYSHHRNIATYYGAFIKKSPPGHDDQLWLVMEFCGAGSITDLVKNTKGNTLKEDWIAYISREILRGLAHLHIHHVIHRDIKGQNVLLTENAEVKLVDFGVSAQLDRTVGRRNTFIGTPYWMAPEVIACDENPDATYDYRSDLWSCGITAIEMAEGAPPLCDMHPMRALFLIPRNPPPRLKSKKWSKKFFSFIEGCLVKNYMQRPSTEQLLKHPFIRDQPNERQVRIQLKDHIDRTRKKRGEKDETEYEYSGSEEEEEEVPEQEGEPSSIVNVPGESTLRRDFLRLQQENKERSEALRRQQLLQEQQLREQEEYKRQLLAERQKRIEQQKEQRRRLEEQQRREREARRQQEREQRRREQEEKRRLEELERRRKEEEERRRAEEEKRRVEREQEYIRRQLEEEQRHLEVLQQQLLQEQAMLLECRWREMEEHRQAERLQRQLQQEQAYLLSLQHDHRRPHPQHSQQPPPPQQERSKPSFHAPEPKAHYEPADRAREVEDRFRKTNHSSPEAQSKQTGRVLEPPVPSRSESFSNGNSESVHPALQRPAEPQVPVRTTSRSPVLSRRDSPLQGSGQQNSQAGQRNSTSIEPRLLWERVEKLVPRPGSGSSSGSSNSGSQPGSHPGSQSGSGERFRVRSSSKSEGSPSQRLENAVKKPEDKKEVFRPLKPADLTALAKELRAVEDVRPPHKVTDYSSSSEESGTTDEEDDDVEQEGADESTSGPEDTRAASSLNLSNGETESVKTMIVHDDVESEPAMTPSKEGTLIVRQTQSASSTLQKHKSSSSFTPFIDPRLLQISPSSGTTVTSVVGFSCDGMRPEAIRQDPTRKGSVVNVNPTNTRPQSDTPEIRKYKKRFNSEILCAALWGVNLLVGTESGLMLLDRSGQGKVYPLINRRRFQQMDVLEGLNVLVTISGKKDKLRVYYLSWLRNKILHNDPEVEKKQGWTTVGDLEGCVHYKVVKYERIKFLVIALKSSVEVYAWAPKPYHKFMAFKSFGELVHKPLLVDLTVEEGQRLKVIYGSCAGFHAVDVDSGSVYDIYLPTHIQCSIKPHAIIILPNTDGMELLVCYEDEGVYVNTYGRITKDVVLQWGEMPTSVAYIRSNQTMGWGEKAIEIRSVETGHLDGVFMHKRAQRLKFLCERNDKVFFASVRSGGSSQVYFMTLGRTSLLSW
Chain of Serine/threonine-protein kinase 24 (Homo sapiens) (Q9Y6E0 whole entry, looked up): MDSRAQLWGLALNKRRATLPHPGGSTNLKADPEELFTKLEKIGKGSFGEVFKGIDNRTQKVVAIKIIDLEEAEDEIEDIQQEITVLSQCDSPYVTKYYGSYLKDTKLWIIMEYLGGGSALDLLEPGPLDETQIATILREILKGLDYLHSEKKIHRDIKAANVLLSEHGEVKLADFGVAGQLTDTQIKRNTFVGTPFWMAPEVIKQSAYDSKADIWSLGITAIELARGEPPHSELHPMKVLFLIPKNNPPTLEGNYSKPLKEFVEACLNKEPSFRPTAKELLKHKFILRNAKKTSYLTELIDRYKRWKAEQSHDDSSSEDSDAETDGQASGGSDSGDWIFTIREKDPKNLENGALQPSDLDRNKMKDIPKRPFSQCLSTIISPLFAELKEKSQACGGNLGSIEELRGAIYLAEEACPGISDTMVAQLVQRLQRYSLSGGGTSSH

SMILES: CCN1CCN(Cc2ccc(NC(=O)c3ccc(C)c(/C=C/c4cnc5[nH]ccc5c4OC)c3)cc2C(F)(F)F)CC1
- inhibition [1]: -9.4%
- inhibition [2]: 13.7%
- inhibition [3]: 7%
- inhibition [4]: 16.8%
- inhibition [5]: 7.9%
- inhibition [6]: 48.1%
- inhibition [7]: 36.9%

SMILES: CCN1CCN(Cc2ccc(NC(=O)c3ccc(C)c(Oc4ccnc5[nH]ccc45)c3)cc2C(F)(F)F)CC1
- inhibition [1]: -0.1%
- inhibition [2]: 35.1%
- inhibition [3]: -0.1%
- inhibition [4]: 8.5%
- inhibition [5]: -3%
- inhibition [6]: 70.8%
- inhibition [7]: 5%

— ChEMBL document CHEMBL5696442, “Discovery of type II inhibitors of TGFβ-activated kinase 1 (TAK1) and mitogen-activated protein kinase kinase kinase kinase 2 (MAP4K2)” (J Med Chem, 2015)
